Here are results for 9 compounds from ChEMBL document CHEMBL1132569.

For assay [1], the target named is T1, Muscarinic acetylcholine receptor M4 (Homo sapiens) (UniProt P08173).
T1 sequence (whole entry): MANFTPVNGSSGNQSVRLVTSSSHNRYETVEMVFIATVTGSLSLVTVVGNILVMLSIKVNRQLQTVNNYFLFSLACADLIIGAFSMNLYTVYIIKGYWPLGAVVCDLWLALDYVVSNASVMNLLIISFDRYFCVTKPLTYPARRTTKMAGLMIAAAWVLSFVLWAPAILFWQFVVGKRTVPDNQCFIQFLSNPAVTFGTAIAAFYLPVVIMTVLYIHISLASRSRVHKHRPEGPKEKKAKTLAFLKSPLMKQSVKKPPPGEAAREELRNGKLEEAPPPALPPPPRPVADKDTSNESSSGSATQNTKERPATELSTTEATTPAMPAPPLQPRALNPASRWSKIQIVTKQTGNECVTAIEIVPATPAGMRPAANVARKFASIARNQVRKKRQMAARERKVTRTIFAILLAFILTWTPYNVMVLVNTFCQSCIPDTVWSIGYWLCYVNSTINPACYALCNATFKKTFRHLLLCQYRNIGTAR
The experiment in a line: Binding affinity at the NMS liganded human muscarinic acetylcholine receptor M4 was estimated as log affinity (log1/M). In a few lines:
(§1)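 Equilibrium runs were ≥2 h with 2 × 10⁻⁴ M GTP and 0.1–0.7 nM ³H-NMS. Nonspecific binding was defined with 10⁻⁶ M QNB, and bound ligand was filtered and counted. Log affinities came from semiquantitative plus off-rate, quantitative equilibrium, or nonequilibrium assays, fitted by nonlinear least squares to the allosteric ternary complex model.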

Assay [2] deals with T1, Muscarinic acetylcholine receptor M4 (Homo sapiens). The experiment in a line: Binding affinity at the unliganded human muscarinic acetylcholine receptor M4 was estimated as log affinity (log1/M). The gist of the method:
as §1

Assay [3] has the same target. The experiment in a line: Cooperativity with NMS at human muscarinic acetylcholine receptor M4. The gist of the method:
(§2)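 Equilibrium ³H-NMS binding in CHO membranes expressing human m1–m5 receptors was measured with and without ACh, alone and with three agent concentrations. Data were converted to affinity ratios, meaning apparent primary-ligand affinity with agent divided by affinity without it.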

The target is the same in assay [4]. The experiment in a line: Cooperativity with acetylcholine at human muscarinic acetylcholine receptor M4. In a few lines: as §2
The target in assay [5] is Muscarinic acetylcholine receptor M3 (Homo sapiens) (UniProt P20309). The experiment in a line: Cooperativity with NMS at human muscarinic acetylcholine receptor M3. In a few lines:
as §2

For assay [6] the target is unchanged. In words: Cooperativity with acetylcholine at human muscarinic acetylcholine receptor M3. The gist of the method:
as §2

The target is the same in assay [7]. The experiment in a line: Binding affinity at the NMS liganded human muscarinic acetylcholine receptor M3 was estimated as log affinity (log1/M). The gist of the method:
as §1

For assay [8] the target is unchanged. In words: Binding affinity at the unliganded human muscarinic acetylcholine receptor M3 was estimated as log affinity (log1/M). The gist of the method: as §1
In assay [9] the target is T2, Muscarinic acetylcholine receptor M2 (Homo sapiens) (UniProt P08172).
T2 sequence (whole entry): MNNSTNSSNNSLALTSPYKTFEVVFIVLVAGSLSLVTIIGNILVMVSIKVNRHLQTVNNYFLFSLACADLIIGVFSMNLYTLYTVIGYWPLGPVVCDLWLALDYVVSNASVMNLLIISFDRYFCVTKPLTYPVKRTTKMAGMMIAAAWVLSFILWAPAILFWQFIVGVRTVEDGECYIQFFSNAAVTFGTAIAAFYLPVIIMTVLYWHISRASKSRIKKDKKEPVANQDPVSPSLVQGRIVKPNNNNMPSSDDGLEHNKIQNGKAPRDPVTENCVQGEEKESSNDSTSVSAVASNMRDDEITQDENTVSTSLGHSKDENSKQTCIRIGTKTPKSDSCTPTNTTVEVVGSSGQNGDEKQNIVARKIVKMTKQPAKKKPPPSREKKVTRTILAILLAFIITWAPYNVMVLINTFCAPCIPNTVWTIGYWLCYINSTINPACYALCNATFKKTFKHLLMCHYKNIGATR
In words: Binding affinity at the NMS liganded human muscarinic acetylcholine receptor M2 was estimated as log affinity (log1/M). In a few lines: as §1

For assay [10], the target named is T2, Muscarinic acetylcholine receptor M2 (Homo sapiens). In words: Binding affinity at the unliganded human muscarinic acetylcholine receptor M2 was estimated as log affinity (log1/M). In a few lines:
as §1

The target is the same in assay [11]. The experiment in a line: Cooperativity with NMS at human muscarinic acetylcholine receptor M2. In a few lines: as §2
Assay [12] has the same target. In words: Cooperativity with acetylcholine at human muscarinic acetylcholine receptor M2. The gist of the method: as §2
In assay [13] the target is T3, Muscarinic acetylcholine receptor M1 (Homo sapiens) (UniProt P11229).
T3 sequence (whole entry): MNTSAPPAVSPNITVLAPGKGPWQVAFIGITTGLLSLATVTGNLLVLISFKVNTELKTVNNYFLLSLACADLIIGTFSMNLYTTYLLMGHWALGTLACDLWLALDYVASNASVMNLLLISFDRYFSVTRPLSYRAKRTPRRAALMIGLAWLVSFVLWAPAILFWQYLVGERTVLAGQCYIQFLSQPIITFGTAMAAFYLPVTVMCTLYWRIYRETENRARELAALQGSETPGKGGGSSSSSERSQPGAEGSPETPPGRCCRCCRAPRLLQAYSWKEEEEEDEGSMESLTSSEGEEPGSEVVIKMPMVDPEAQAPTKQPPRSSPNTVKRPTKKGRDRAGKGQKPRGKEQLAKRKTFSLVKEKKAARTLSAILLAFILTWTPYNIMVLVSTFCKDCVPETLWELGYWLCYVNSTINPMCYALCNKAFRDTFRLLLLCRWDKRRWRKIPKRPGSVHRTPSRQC
In words: Binding affinity at the NMS liganded human muscarinic acetylcholine receptor M1 was estimated as log affinity (log1/M). The gist of the method: as §1

The target in assay [14] is T3, Muscarinic acetylcholine receptor M1 (Homo sapiens). The experiment in a line: Binding affinity at the unliganded human muscarinic acetylcholine receptor M1 was estimated as log affinity (log1/M). The gist of the method: as §1
Assay [15] shares this target. In words: Cooperativity with NMS at human muscarinic acetylcholine receptor M1. The gist of the method: as §2
For assay [16] the target is unchanged. In words: Cooperativity with acetylcholine at human muscarinic acetylcholine receptor M1. The gist of the method: as §2

A value given as a limit tells only on which side of the number the result lay.

Sequence of Muscarinic acetylcholine receptor M3 (Homo sapiens) (P20309 whole entry, looked up): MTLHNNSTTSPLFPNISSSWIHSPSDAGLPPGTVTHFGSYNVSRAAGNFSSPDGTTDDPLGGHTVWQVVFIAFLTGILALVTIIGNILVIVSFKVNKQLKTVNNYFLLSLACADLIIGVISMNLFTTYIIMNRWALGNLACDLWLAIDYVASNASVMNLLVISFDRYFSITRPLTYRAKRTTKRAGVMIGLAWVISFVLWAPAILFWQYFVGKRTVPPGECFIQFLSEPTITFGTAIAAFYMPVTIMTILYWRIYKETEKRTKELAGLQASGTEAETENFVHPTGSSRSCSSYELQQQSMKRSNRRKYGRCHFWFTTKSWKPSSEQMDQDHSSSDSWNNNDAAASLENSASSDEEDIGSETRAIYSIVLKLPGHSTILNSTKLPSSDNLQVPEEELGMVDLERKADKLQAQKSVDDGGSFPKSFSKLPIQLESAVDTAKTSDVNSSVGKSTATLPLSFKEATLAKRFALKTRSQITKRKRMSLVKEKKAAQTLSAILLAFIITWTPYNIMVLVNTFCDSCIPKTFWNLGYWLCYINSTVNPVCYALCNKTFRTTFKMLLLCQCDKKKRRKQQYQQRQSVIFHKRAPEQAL

As to `CC[N+]12CC[C@@]34c5ccccc5N5C(=O)C[C@@H]6OCC=C(C1)[C@H](C[C@@H]32)[C@@H]6[C@H]54` (stereo not given in full), the Affinity is 4.9 in assay [1]; 4.3 in [2]; 4.2 in assay [7]; 4.2 in assay [8]; 5.2 in [9]; 4.7 in [10]. The Affinity in assay [13] was 4.6; in assay [14], less than 4.5. Further, the Cooperativity is greater than 2 in assay [3]; less than 0.2 in assay [4]; 1.19 in assay [5]; 0.8 in assay [6]; greater than 2 in assay [11]; less than 0.2 in assay [12]. In addition, the figures for the Cooperativity in assay [15] and in assay [16] were 2 and 0.8, respectively.

On to `O=C1C[C@@H]2OCC=C3C[N+]4(Cc5cccc([N+](=O)[O-])c5)CC[C@]56c7ccccc7N1[C@H]5[C@H]2[C@H]3C[C@@H]64` (stereo not given in full), for which the Affinity in assay [1] was 5.6; in [2], less than 5.2; in assay [7] it was 4.8; in [8], less than 4.7; in assay [9], 6; in [10] it was less than 5.4. The Affinity is 5.1 in [13] and less than 4.9 in assay [14]. The Cooperativity is greater than 2 in assay [3]; 0.8 in assay [4]; 2 in assay [5]; 0.8 in assay [6]; greater than 2 in [11]; 0.8 in [12]. Besides, the values for the Cooperativity in [15] and in assay [16] were 2 and 0.8, respectively.

Regarding `O=C1C[C@@H]2OCC=C3C[N+]4(Cc5ccc6ccccc6c5)CC[C@]56c7ccccc7N1[C@H]5[C@H]2[C@H]3C[C@@H]64` (stereo not given in full), the Affinity in [1] was 5.9; in [2], less than 5.6; in assay [7], 6; in [8] it was less than 5.8; in [9] it was 6.1; in assay [10], 5.5. In addition, the Affinity in assay [13] is 5.5; in assay [14] it was less than 5.3. The Cooperativity is 2 in assay [3]; 0.8 in assay [4]; 2 in [5]; 0.8 in assay [6]; greater than 2 in assay [11]; less than 0.2 in assay [12]. For the same compound, the Cooperativity came to 2 in [15] and 0.8 in [16].

For the compound `O=C1C[C@@H]2OCC=C3C[N+]4(CC5CCCCC5)CC[C@]56c7ccccc7N1[C@H]5[C@H]2[C@H]3C[C@@H]64` (stereo not given in full), the Affinity in [1] is 4.8; in assay [2] it was 4.5; in assay [7], 4.1; in assay [8], 4; in assay [9] it was 5.5; in assay [10], less than 4.9. The Affinity in assay [13] was 4.8; in [14] it was less than 4.6. In addition, the Cooperativity was 2 in assay [3]; less than 0.2 in assay [4]; 2 in [5]; less than 0.2 in assay [6]; greater than 2 in [11]; less than 0.2 in [12]. Moreover, the Cooperativity in assay [15] is 2; in [16] it was less than 0.2.

On to `O=C1C[C@@H]2OCC=C3C[N+]4([O-])CC[C@]56c7ccccc7N1[C@H]5[C@H]2[C@H]3C[C@@H]64` (stereo not given in full), for which the Affinity was 4.1 in [1]; less than 3.8 in [2]; 3.9 in assay [7]; less than 3.9 in assay [8]; 4.4 in assay [9]; less than 4.1 in [10]. In addition, the results for the Affinity in assay [13] and in [14] were 3.8 and less than 3.6, respectively. The Cooperativity in assay [3] was 2; in assay [4] it was 0.8; in [5], 2; in assay [6], 0.8; in [11] it was greater than 2; in assay [12] it was 0.8. In addition, the figures for the Cooperativity in assay [15] and in assay [16] were 2 and 0.8, respectively.

On to `CCC[N+]12CC[C@@]34c5ccccc5N5C(=O)C[C@@H]6OCC=C(C1)[C@H](C[C@@H]32)[C@@H]6[C@H]54` (stereo not given in full), for which the Affinity in assay [1] was 4.9; in [2] it was 5.2; in [7], 4.5; in [8], 5; in assay [9], 5.5; in [10], 5.2. Further, the Affinity in assay [13] was 4.8; in assay [14] it was 5.2. The Cooperativity is 0.8 in [3]; less than 0.2 in [4]; 0.8 in [5]; less than 0.2 in assay [6]; 2 in assay [11]; less than 0.2 in [12]. The Cooperativity was 0.8 in [15] and less than 0.2 in assay [16].

`O=C1C[C@@H]2OCC=C3C[N+]4(Cc5ccc(-c6ccccc6)cc5)CC[C@]56c7ccccc7N1[C@H]5[C@H]2[C@H]3C[C@@H]64` (stereo not given in full): the Affinity in assay [1] is 6.3; in [7], 5.7; in assay [8], 5.6; in [9], 5.9; in assay [10] it was 5.6; in assay [13] it was 5.3. Besides, the Affinity in assay [14] is 5.7. The Cooperativity in assay [3] was 2; in [4], 0.8; in assay [5], 1.19; in assay [6] it was less than 0.2; in [11], greater than 2; in [12] it was less than 0.2. Also, the Cooperativity in [15] was 0.8; in assay [16], less than 0.2.

Turning to `O=C1C[C@@H]2OCC=C3C[N+]4(Cc5ccc([N+](=O)[O-])cc5)CC[C@]56c7ccccc7N1[C@H]5[C@H]2[C@H]3C[C@@H]64` (stereo not given in full), the Affinity was 5.4 in assay [1]; 5 in assay [2]; 4.6 in [7]; 4.6 in assay [8]; 5.6 in assay [9]; 4.8 in assay [10]. Further, the Affinity in assay [13] is 5.3; in assay [14], less than 4.8. The Cooperativity in assay [3] is greater than 2; in assay [4], less than 0.2; in assay [5], 1.19; in [6], 0.8; in assay [11], greater than 2; in assay [12] it was less than 0.2. For the same compound, the Cooperativity in assay [15] was greater than 2; in [16] it was 0.8.

Regarding `O=C1C[C@@H]2OCC=C3CN4CC[C@]56c7ccccc7N1[C@H]5[C@H]2[C@H]3C[C@H]46`, the Affinity is 5.2 in assay [1], 5 in [2], 5.3 in assay [9] and 5 in [10]. Moreover, the Cooperativity in assay [3] is 2; in assay [4], 0.8; in [11], greater than 2; in assay [12], less than 0.2.
